Columns and labels:
Type in all cases: functional
[1] = system: HL-60(TB); assay: Growth inhibition of human HL-60(TB) cells at 10 uM after 48 hrs by SRB assay relative to control; details: HL-60, 48 h, read-out: GI
Procedure, shortened: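 Run at NCI under its standard single-dose protocol against a leukemia cell panel. Cells were exposed to 10 µM; growth was read by sulforhodamine B staining of cellular protein and expressed as % growth inhibition versus untreated control. Values above 100% mean the cell population fell below the starting count (cytocidal). Each value is the average of duplicates.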

[2] = system: K562; assay: Growth inhibition of human K562 cells at 10 uM after 48 hrs by SRB assay relative to control; details: K562, 48 h, read-out: GI
Procedure, shortened: (§1)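 Screened at the National Cancer Institute by the standard NCI protocol using the sulforhodamine B assay, which measures cellular protein. Single dose of 10 µM. Result is percent growth inhibition; values above 100% mean cell number fell below the initial population. Values are the average of duplicates.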

[3] = system: MOLT-4; assay: Growth inhibition of human MOLT4 cells at 10 uM after 48 hrs by SRB assay relative to control; details: MOLT-4, 48 h, read-out: GI; procedure, shortened: as §1
[4] = system: SR; assay: Growth inhibition of human SR cells at 10 uM after 48 hrs by SRB assay relative to control; details: read-out: GI
Procedure, shortened: (§2)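 NCI screen against its human cancer cell line panel by the standard NCI protocol, SRB protein stain. Single dose of 10 μM. Percent growth inhibition versus control; values above 100% mean the cell population fell below the starting number. Each value is the mean of duplicates.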

[5] = system: A549; assay: Growth inhibition of human A549 cells at 10 uM after 48 hrs by SRB assay relative to control; details: A549, 48 h, read-out: GI; procedure, shortened: as §1
[6] = system: HOP-62; assay: Growth inhibition of human HOP62 cells at 10 uM after 48 hrs by SRB assay relative to control; details: HOP-62, 48 h, read-out: GI; procedure, shortened: as §1
[7] = system: HOP-92; assay: Growth inhibition of human HOP92 cells at 10 uM after 48 hrs by SRB assay relative to control; details: HOP-92, 48 h, read-out: GI; procedure, shortened: as §1
[8] = system: NCI-H522; assay: Growth inhibition of human NCI-H522 cells at 10 uM after 48 hrs by SRB assay relative to control; details: NCI-H522, 48 h, read-out: GI; procedure, shortened: as §1
[9] = system: COLO 205; assay: Growth inhibition of human COLO205 cells at 10 uM after 48 hrs by SRB assay relative to control; details: COLO 205, 48 h, read-out: GI; procedure, shortened: as §1
[10] = system: HCC 2998; assay: Growth inhibition of human HCC2998 cells at 10 uM after 48 hrs by SRB assay relative to control; details: HCC 2998, 48 h, read-out: GI; procedure, shortened: as §1
[11] = system: HCT-116; assay: Growth inhibition of human HCT116 cells at 10 uM after 48 hrs by SRB assay relative to control; details: HCT-116, 48 h, read-out: GI; procedure, shortened: as §1
[12] = system: HT-29; assay: Growth inhibition of human HT-29 cells at 10 uM after 48 hrs by SRB assay relative to control; details: HT-29, 48 h, read-out: GI; procedure, shortened: as §1
[13] = system: SW-620; assay: Growth inhibition of human SW620 cells at 10 uM after 48 hrs by SRB assay relative to control; details: SW-620, 48 h, read-out: GI; procedure, shortened: as §2
[14] = system: SF-539; assay: Growth inhibition of human SF539 cells at 10 uM after 48 hrs by SRB assay relative to control; details: SF-539, 48 h, read-out: GI; procedure, shortened: as §1
[15] = system: SNB-19; assay: Growth inhibition of human SNB19 cells at 10 uM after 48 hrs by SRB assay relative to control; details: SNB-19, 48 h, read-out: GI; procedure, shortened: as §2
[16] = system: SNB-75; assay: Growth inhibition of human SNB75 cells at 10 uM after 48 hrs by SRB assay relative to control; details: SNB-75, 48 h, read-out: GI; procedure, shortened: as §2
[17] = system: U-251; assay: Growth inhibition of human U251 cells at 10 uM after 48 hrs by SRB assay relative to control; details: U-251, 48 h, read-out: GI; procedure, shortened: as §2
[18] = system: Malme-3M; assay: Growth inhibition of human MALME-3M cells at 10 uM after 48 hrs by SRB assay relative to control; details: read-out: GI; procedure, shortened: as §1
[19] = system: MDA-MB-435; assay: Growth inhibition of human MDA-MB-435 cells at 10 uM after 48 hrs by SRB assay relative to control; details: MDA-MB-435, 48 h, read-out: GI; procedure, shortened: as §1
[20] = system: SK-MEL-2; assay: Growth inhibition of human SK-MEL-2 cells at 10 uM after 48 hrs by SRB assay relative to control; details: SK-MEL-2, 48 h, read-out: GI; procedure, shortened: as §1
[21] = system: SK-MEL-5; assay: Growth inhibition of human SK-MEL-5 cells at 10 uM after 48 hrs by SRB assay relative to control; details: SK-MEL-5, 48 h, read-out: GI; procedure, shortened: as §1
[22] = system: UACC-62; assay: Growth inhibition of human UACC62 cells at 10 uM after 48 hrs by SRB assay relative to control; details: UACC-62, 48 h, read-out: GI; procedure, shortened: as §2
[23] = system: OVCAR-3; assay: Growth inhibition of human OVCAR3 cells at 10 uM after 48 hrs by SRB assay relative to control; details: OVCAR-3, 48 h, read-out: GI; procedure, shortened: as §1
[24] = system: OVCAR-4; assay: Growth inhibition of human OVCAR4 cells at 10 uM after 48 hrs by SRB assay relative to control; details: OVCAR-4, 48 h, read-out: GI; procedure, shortened: as §1
[25] = system: NCI/ADR-RES; assay: Growth inhibition of human NCI/ADR-RES cells at 10 uM after 48 hrs by SRB assay relative to control; details: read-out: GI; procedure, shortened: as §1
[26] = system: 786-0; assay: Growth inhibition of human 786-0 cells at 10 uM after 48 hrs by SRB assay relative to control; details: 786-0, 48 h, read-out: GI; procedure, shortened: as §1
[27] = system: SN12C; assay: Growth inhibition of human SN12C cells at 10 uM after 48 hrs by SRB assay relative to control; details: read-out: GI; procedure, shortened: as §1
[28] = system: TK-10; assay: Growth inhibition of human TK10 cells at 10 uM after 48 hrs by SRB assay relative to control; details: TK-10, 48 h, read-out: GI; procedure, shortened: as §2
[29] = system: UO-31; assay: Growth inhibition of human UO31 cells at 10 uM after 48 hrs by SRB assay relative to control; details: UO-31, 48 h, read-out: GI; procedure, shortened: as §2
[30] = system: PC-3; assay: Growth inhibition of human PC3 cells at 10 uM after 48 hrs by SRB assay relative to control; details: PC-3, 48 h, read-out: GI; procedure, shortened: as §1
[31] = system: Hs-578T; assay: Growth inhibition of human Hs 578T cells at 10 uM after 48 hrs by SRB assay relative to control; details: read-out: GI; procedure, shortened: as §1
[32] = system: BT-549; assay: Growth inhibition of human BT549 cells at 10 uM after 48 hrs by SRB assay relative to control; details: BT-549, 48 h, read-out: GI; procedure, shortened: as §1
[33] = system: MDA-MB-468; assay: Growth inhibition of human MDA-MB-468 cells at 10 uM after 48 hrs by SRB assay relative to control; details: MDA-MB-468, 48 h, read-out: GI; procedure, shortened: as §1

Structure (SMILES)	inhibition of growth at 10 µM [1]	inhibition of growth at 10 µM [2]	inhibition of growth at 10 µM [3]	inhibition of growth at 10 µM [4]	inhibition of growth at 10 µM [5]	inhibition of growth at 10 µM [6]	inhibition of growth at 10 µM [7]	inhibition of growth at 10 µM [8]	inhibition of growth at 10 µM [9]	inhibition of growth at 10 µM [10]	inhibition of growth at 10 µM [11]	inhibition of growth at 10 µM [12]	inhibition of growth at 10 µM [13]	inhibition of growth at 10 µM [14]	inhibition of growth at 10 µM [15]	inhibition of growth at 10 µM [16]	inhibition of growth at 10 µM [17]	inhibition of growth at 10 µM [18]	inhibition of growth at 10 µM [19]	inhibition of growth at 10 µM [20]	further results
COc1cc2oc(-c3cccc(NC(=O)c4ccccc4)c3)cc(=O)c2c(OC)c1OC	39.5%	56.9%	59.4%	68.4%	31.1%	21.6%	52.4%	50.7%	15.6%	12.2%	32.3%	22.9%	8.49%	32.2%	8.59%	22.6%	16.3%	13.2%	19.3%	23.2%	inhibition of growth at 10 µM [21]: 36.8%; inhibition of growth at 10 µM [22]: 33.2%; inhibition of growth at 10 µM [23]: 15.8%; inhibition of growth at 10 µM [24]: 18.3%; inhibition of growth at 10 µM [25]: 25.5%; inhibition of growth at 10 µM [26]: 21.9%; inhibition of growth at 10 µM [27]: 23.8%; inhibition of growth at 10 µM [28]: 8.72%; inhibition of growth at 10 µM [29]: 49%; inhibition of growth at 10 µM [30]: 46.9%; inhibition of growth at 10 µM [31]: 2.76%; inhibition of growth at 10 µM [32]: 25.9%; inhibition of growth at 10 µM [33]: 15.8%
COc1cc2oc(-c3cccc(C(=O)Nc4ccc5c(c4)OCO5)c3)cc(=O)c2c(O)c1OC	5.71%	5.51%	-0.5%	24.1%	25.1%	39.6%	27%	23.9%	5.22%	-4.53%	43%	23.7%	15.5%	11.2%	27.9%	15.4%	44.2%	11.9%	20.9%	10.1%	inhibition of growth at 10 µM [21]: 16%; inhibition of growth at 10 µM [22]: 18.6%; inhibition of growth at 10 µM [23]: 10.5%; inhibition of growth at 10 µM [24]: 99.9%; inhibition of growth at 10 µM [25]: 29.4%; inhibition of growth at 10 µM [26]: 35.7%; inhibition of growth at 10 µM [27]: 31.3%; inhibition of growth at 10 µM [28]: 1.4%; inhibition of growth at 10 µM [29]: 17.9%; inhibition of growth at 10 µM [30]: 27.7%; inhibition of growth at 10 µM [31]: 27.3%; inhibition of growth at 10 µM [32]: 16%; inhibition of growth at 10 µM [33]: 45.4%
COc1ccc(C(=O)Nc2cccc(-c3cc(=O)c4c(O)c(OC)c(OC)cc4o3)c2)cc1	15.4%	11.9%	19.1%	20.8%	15.1%	30.2%	42.3%	34.4%	-7.69%	19.4%	30.2%	1.12%	9.52%	15.3%	34.1%	32.5%	28.9%	0.28%	5.59%	16.6%	inhibition of growth at 10 µM [21]: 16.2%; inhibition of growth at 10 µM [22]: 33.7%; inhibition of growth at 10 µM [23]: -0.49%; inhibition of growth at 10 µM [24]: 4.66%; inhibition of growth at 10 µM [25]: 13.3%; inhibition of growth at 10 µM [26]: 24.5%; inhibition of growth at 10 µM [27]: 25.7%; inhibition of growth at 10 µM [28]: 18.4%; inhibition of growth at 10 µM [29]: 4.63%; inhibition of growth at 10 µM [30]: 19.6%; inhibition of growth at 10 µM [31]: 25.8%; inhibition of growth at 10 µM [32]: 9.6%; inhibition of growth at 10 µM [33]: -6.18%

Reference: ChEMBL document CHEMBL4325889, “Natural products hybrids: 3,5,4'-Trimethoxystilbene-5,6,7-trimethoxyflavone chimeric analogs as potential cytotoxic agents against diverse human cancer cells” (Eur J Med Chem, 2019)
